Non-standard residues stand in square brackets, D forms with d. Residues, ends and D or L forms follow the SMILES beside them. *: point of attachment. NMeNle = CCCC[C@H](NC)C(=O)O; X1 = CCCCCNC(=O)CC(=O)*; Boc = CC(C)(C)OC(=O)*
Tests used:
[1] = biological target: Cholecystokinin receptor type A (Cavia porcellus); test: Ability to displace 1 nM [3H]pCCK-8 from Cholecystokinin type A receptor in guinea pig pancreatic membranes
CHO [2] = test: Agonistic activity on inositol phosphate production by intact transfected CHO cells; format: functional, cell-based; conditions: Cricetulus griseus
Procedure, shortened: (§1)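 Functional agonism on intact CHO cells transfected with CCK2 receptors. Two read-outs were measured, inositol phosphate production and arachidonic acid liberation, each expressed as EC50.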

CHO [3] = test: Compound was evaluated for binding of [3H]BBL454 to two sites in CHO cells with low affinity; format: functional, Cricetulus griseus
CHO [4] = test: Compound was evaluated for maximum binding of [3H]BBL454 to two sites in CHO cells with high affinity; format: functional, Cricetulus griseus
CHO [5] = test: Compound was evaluated for binding of [3H]BBL454 to two sites in CHO cells with high affinity; format: functional, Cricetulus griseus
[6] = biological target: Gastrin/cholecystokinin type B receptor (Rattus norvegicus) (UniProt P30553); test: Ability to displace 1 nM [3H]pCCK-8 from rat Cholecystokinin type B receptor stably expressing in CHO cells
CHO [7] = test: Agonistic activity on arachidonic acid liberation by intact transfected CHO cells; format: functional, cell-based; conditions: Cricetulus griseus
Procedure, shortened: as §1

Chain of Gastrin/cholecystokinin type B receptor (Rattus norvegicus) (P30553 whole entry, looked up): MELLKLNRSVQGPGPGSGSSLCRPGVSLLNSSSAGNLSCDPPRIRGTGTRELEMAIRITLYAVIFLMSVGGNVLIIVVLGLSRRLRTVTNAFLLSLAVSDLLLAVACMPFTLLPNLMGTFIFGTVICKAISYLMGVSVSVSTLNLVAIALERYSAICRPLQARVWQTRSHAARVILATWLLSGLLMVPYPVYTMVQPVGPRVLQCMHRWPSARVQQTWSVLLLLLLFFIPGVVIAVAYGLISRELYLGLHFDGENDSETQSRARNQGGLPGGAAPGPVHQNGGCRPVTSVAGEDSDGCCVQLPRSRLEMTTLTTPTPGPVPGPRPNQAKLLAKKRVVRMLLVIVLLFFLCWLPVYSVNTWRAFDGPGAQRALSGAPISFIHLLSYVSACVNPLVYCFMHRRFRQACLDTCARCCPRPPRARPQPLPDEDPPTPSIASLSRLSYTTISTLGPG

SMILES	Ki [1]	EC50 (CHO [2])	KD2 (CHO [3])	Bmax1 (CHO [4])	KD1 (CHO [5])	Ki [6]	EC50 (CHO [7])
CCCCCNC(=O)CC(=O)N[C@@H](Cc1c[nH]c2ccccc12)C(=O)N(C)[C@@H](CCCC)C(=O)N[C@@H](CC(=O)O)C(=O)N[C@@H](Cc1ccccc1)C(N)=O (X1-W[NMeNle]DF-NH2)	3640 nM	2 nM	194 nM	120 fmol/mg	0.71 nM	2.66 nM	6.9 nM
CCCC[C@@H](C(=O)N[C@@H](CC(=O)O)C(=O)N[C@@H](Cc1ccccc1)C(N)=O)N(C)C(=O)[C@H](Cc1c[nH]c2ccccc12)NC(=O)OC(C)(C)C (Boc-W[NMeNle]DF-NH2)	> 5000 nM					2.6 nM	

Reference: ChEMBL document CHEMBL1146828, “Synthesis and biological characterisation of [3H]BBL454, a new CCK2 selective radiolabelled agonist displaying original pharmacological properties” (Bioorg Med Chem Lett, 2004)
